{"source": "paper PMC5473019", "about": "(Journal of the American Chemical Society, 2017)", "key": {"[1]": {"system": "HeLa cells stably expressing GFP-LC3", "test": "GFP-LC3 puncta assay of autophagic flux, with and without bafilomycin A1", "type": "cell-based", "method_in_brief": "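HeLa cells stably expressing GFP-LC3 were given peptide for 2 h in serum-free Opti-MEM acidified with 0.15% (v/v) 6 N HCl, with or without bafilomycin A1. Cells were fixed in 2% PFA in PBS and GFP-LC3 puncta per cell were counted by fluorescence microscopy, with ≥100 cells per sample. Triplicate samples, mean ± SEM, t test versus DMSO; ≥3 independent experiments.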"}, "[2]": {"test": "Solubility as observed by the authors", "type": "physicochemical"}, "HeLa-Htt103Q cells": {"system": "HeLa-Htt103Q cells", "test": "Htt103Q aggregate assay, cellular model of Huntington's disease", "type": "cell-based", "conditions": "HeLa cells expressing CFP-htt103Q, 20 μM peptide, aggregates <1 μm", "method_in_brief": "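HeLa cells expressing CFP-Htt103Q were treated with peptide, then fixed in 2% PFA in PBS. An observer blinded to condition counted CFP-positive aggregates <1 μm by fluorescence microscopy. Scores were the percentage of cells carrying small aggregates and the number of small aggregates per cell.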"}}, "note": "*1 amine or outer side, *2 acyl side, *3 side chain or, on linkers, in order; H or OH if unused. Where a SMILES comes first, the peptide text is derived from it. Bridges are numbered along the chain shown (N, C = ends). [ ]: non-standard residue; d: D form. The star is where a group is joined. oXylylene = c1ccc(C[*:2])c(C[*:1])c1; Pent4ynoyl = C#CCCC(=O)*"}
{"compound": "C#CCCC(=O)N[C@H](C(=O)N[C@@H]1CSCc2ccccc2CSC[C@H](C(=O)N[C@@H](Cc2ccccc2)C(=O)N[C@@H](Cc2c[nH]cn2)C(=O)N[C@H](C(=O)N[C@@H](Cc2c[nH]c3ccccc23)C(=O)N[C@@H](Cc2c[nH]cn2)C(N)=O)[C@@H](C)CC)NC(=O)[C@H](C)NC(=O)[C@H](CC(N)=O)NC1=O)C(C)C", "note": "[DD5-o] (Pent4ynoyl-V[dC]NA[dC]FHIWH-NH2; linker 2-5 via oXylylene)", "values": [{"measurement": "extent of autophagy induction relative to Tat-Beclin 1 (GFP-LC3 puncta)", "setting": "[1]; 10 μM peptide, 2 h", "result": "slightly less activity than Tat-Beclin 1"}, {"measurement": "change in GFP-LC3 puncta upon cotreatment with Baf A1", "setting": "[1]; peptide 2 h plus bafilomycin A1", "result": "further increase in GFP-LC3 puncta"}, {"measurement": "solubility in water", "setting": "[2]; judged for 2D-NMR experiments", "result": "not soluble enough in water for 2D-NMR experiments"}, {"measurement": "number of small htt103Q aggregates observed per cell", "setting": "HeLa-Htt103Q cells", "result": "significant decrease"}, {"measurement": "percentage of cells that have small htt103Q aggregates", "setting": "HeLa-Htt103Q cells", "result": "significant decrease"}]}
{"compound": "(HT)-VcNAcFHIWH (sidechain bridge or staple) [HT-DD5-o]", "values": [{"measurement": "solubility compared with DD5-o", "setting": "[2]; medium not stated, N-terminal tag attached to DD5-o", "result": "equally soluble as DD5-o"}]}
